Assay [1] concerns the target Matrix metalloproteinase-9 (Homo sapiens) (UniProt P14780). In words: Stimulation of MMP9 activity in HUVEC assessed as increase in enzyme activity at 100 nM relative to control. The procedure, abridged:
(§1)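 HUVEC or CB1 siRNA-knockdown HUVEC (electroporated, 1.5 µg siRNA) grown to 90% confluence in six-well plates, treated with drug (optionally with 1 µM O-1918) with or without UV irradiation (1-15 min, 280-315 nm), 24 h at 37 °C. Conditioned media mixed with DQ gelatin (6 µg/mL), 24 h at 37 °C dark; fluorescence 485/530 nm against collagenase standard curve; triplicate; percent over vehicle, mean ± SEM of three experiments.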

For assay [2] the target is unchanged. As to the kind of experiment: Stimulation of MMP9 activity in CB1 receptor knockout HUVEC assessed as increase in enzyme activity at 1 uM relative to control. The format is cell-based. The essentials: as §1
For assay [3], the system named is HUVEC. In words: Increase in cell migration of irradiated HUVEC at 100 nM relative to control. The format is functional, Homo sapiens. The procedure, abridged:
(§2)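 Cells harvested with versene, resuspended in RPMI 1640 with 0.1% BSA; 30 000 cells loaded in bottom well of 48-well microchemotaxis chamber under collagen IV-coated (0.1 mg/mL) 10 µm polyester filter, inverted 2 h at 37 °C; upper wells given drug in RPMI/0.1% BSA, 6 h at 37 °C. Filters fixed and stained with Diff-Quick; migrated cells counted at well centre, ×20. UV irradiation 1-15 min at 280-315 nm, 10 in. distance.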

Assay [4] relates to HUVEC. In words: Stimulation of angiogenesis of HUVEC assessed as increase in cord length formation after 36 hrs by Matrigel based tube formation assay. The note with it: Homo sapiens. It counts as functional, cell-based. The essentials: (§3)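 HUVEC or CB1 siRNA-knockdown HUVEC at 90% confluence harvested with versene, spun 600g 5 min, resuspended in serum-free RPMI 1640 with drug (optionally 1 µM O-1918); 40 000 cells/well on gelled 1:1 RPMI/Matrigel, with or without UV irradiation, 36 h at 37 °C. Fixed with Diff-Quick; total tube length from three random 10× fields; triplicate, three experiments; percent increase over vehicle, mean ± SEM; bFGF 5 ng/mL positive control.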

Assay [5] addresses 72 kDa type IV collagenase (Homo sapiens) (UniProt P08253). As to the kind of experiment: Stimulation of MMP2 activity in CB1 receptor knockout HUVEC assessed as increase in enzyme activity at 10 nM relative to control. It counts as cell-based. The procedure, abridged: as §1
The target is the same in assay [6]. As to the kind of experiment: Stimulation of MMP2 activity in CB1 receptor knockout HUVEC assessed as increase in enzyme activity at 1 uM relative to control. The format is cell-based. The essentials:
as §1

Assay [7] relates to HUVEC. As to the kind of experiment: Stimulation of angiogenesis of irradiated HUVEC assessed as increase in cord length formation after 36 hrs by Matrigel based tube formation assay. It counts as functional, cell-based. The note with it: Homo sapiens. The procedure, abridged: as §3
Assay [8] has as its system HUVEC. As to the kind of experiment: Stimulation of angiogenesis of irradiated CB1 receptor knockout HUVEC assessed as increase in cord length formation after 36 hrs at 10 nM by Matrigel based tube formation assay. The format is functional, Homo sapiens. The procedure, abridged: as §3
Assay [9] deals with Matrix metalloproteinase-9 (Homo sapiens) (UniProt P14780). As to the kind of experiment: Stimulation of MMP9 activity in CB1 receptor knockout HUVEC assessed as increase in enzyme activity at 10 nM relative to control. The essentials:
as §1

Assay [10] has the same target. In words: Stimulation of MMP9 activity in HUVEC assessed as increase in enzyme activity at 1 uM relative to control. The format is cell-based. The procedure, abridged: as §1
The target of assay [11] is 72 kDa type IV collagenase (Homo sapiens) (UniProt P08253). As to the kind of experiment: Stimulation of MMP2 activity in CB1 receptor knockout HUVEC assessed as increase in enzyme activity at 100 nM relative to control. The format is cell-based. The procedure, abridged: as §1
Sequence of 72 kDa type IV collagenase (Homo sapiens) (P08253 110-660 limits assumed): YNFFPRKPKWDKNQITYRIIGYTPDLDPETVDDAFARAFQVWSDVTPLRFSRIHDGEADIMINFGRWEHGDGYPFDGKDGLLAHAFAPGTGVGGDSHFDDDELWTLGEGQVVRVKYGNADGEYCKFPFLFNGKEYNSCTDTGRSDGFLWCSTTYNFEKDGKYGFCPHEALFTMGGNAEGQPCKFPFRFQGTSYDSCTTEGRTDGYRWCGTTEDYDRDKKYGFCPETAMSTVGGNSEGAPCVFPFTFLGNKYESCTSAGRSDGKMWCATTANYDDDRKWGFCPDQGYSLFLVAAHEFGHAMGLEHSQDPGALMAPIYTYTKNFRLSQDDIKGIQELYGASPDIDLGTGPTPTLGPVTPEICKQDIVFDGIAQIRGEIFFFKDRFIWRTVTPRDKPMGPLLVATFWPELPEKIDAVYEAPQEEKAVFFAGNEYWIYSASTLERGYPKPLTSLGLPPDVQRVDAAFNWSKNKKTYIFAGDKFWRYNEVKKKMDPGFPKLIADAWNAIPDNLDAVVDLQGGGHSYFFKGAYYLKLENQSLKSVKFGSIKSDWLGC
Assay [12] has the same target. In words: Stimulation of MMP2 activity in HUVEC assessed as increase in enzyme activity at 100 nM relative to control. The essentials: as §1
The test system of assay [13] is HUVEC. As to the kind of experiment: Stimulation of angiogenesis of irradiated CB1 receptor knockout HUVEC assessed as increase in cord length formation after 36 hrs at 1 uM in presence of 1 uM anandamide receptor antagonist O-1918 by Matrigel based tube formation assay. It counts as functional, cell-based. The note with it: Homo sapiens. The procedure, abridged: as §3

The test system of assay [14] is HUVEC. In words: Increase in cell migration of irradiated HUVEC at 1 uM relative to control. It counts as functional, Homo sapiens. The essentials: as §2
The target of assay [15] is Matrix metalloproteinase-9 (Homo sapiens) (UniProt P14780). In words: Stimulation of MMP9 activity in CB1 receptor knockout HUVEC assessed as increase in enzyme activity at 100 nM relative to control. The essentials:
as §1

Assay [16] has as its system HUVEC. As to the kind of experiment: Stimulation of angiogenesis of CB1 receptor knockout irradiated HUVEC assessed as increase in cord length formation after 36 hrs by Matrigel based tube formation assay. The format is functional, cell-based. As to conditions: Homo sapiens. The procedure, abridged: as §3
Assay [17] has as its system HUVEC. In words: Stimulation of angiogenesis of irradiated CB1 receptor knockout HUVEC assessed as increase in cord length formation after 36 hrs at 1 uM by Matrigel based tube formation assay. The format is functional, Homo sapiens. The procedure, abridged: as §3
In assay [18] the target is Matrix metalloproteinase-9 (Homo sapiens) (UniProt P14780). In words: Stimulation of MMP9 activity in CB1 receptor knockout HUVEC assessed as increase in enzyme activity in presence of 1 uM anandamide receptor antagonist O-1918 relative to control. The format is functional, cell-based. The procedure, abridged: as §1
Sequence of Matrix metalloproteinase-9 (Homo sapiens) (P14780 whole entry): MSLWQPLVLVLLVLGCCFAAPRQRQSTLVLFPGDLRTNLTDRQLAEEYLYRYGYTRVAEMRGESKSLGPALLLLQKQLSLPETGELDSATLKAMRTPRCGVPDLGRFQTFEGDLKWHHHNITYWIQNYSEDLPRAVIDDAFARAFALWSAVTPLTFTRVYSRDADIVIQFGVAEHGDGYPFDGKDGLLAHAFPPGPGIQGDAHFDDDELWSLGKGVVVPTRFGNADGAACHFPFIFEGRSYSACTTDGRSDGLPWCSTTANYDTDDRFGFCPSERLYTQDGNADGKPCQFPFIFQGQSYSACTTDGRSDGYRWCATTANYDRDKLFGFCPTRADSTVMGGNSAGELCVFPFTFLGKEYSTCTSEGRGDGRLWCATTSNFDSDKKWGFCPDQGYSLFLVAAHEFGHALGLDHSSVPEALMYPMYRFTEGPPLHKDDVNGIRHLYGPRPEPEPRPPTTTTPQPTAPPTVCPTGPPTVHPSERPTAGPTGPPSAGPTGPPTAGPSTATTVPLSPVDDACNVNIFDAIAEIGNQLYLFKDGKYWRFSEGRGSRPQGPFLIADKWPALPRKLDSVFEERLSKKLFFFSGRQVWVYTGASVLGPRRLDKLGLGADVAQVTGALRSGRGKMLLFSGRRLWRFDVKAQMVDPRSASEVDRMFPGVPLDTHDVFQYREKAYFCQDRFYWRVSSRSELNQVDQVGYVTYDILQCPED
Assay [19] concerns HUVEC. As to the kind of experiment: Increase in cell migration of irradiated HUVEC at 10 nM relative to control. It counts as functional, Homo sapiens. The essentials:
as §2

Assay [20] concerns the target 72 kDa type IV collagenase (Homo sapiens) (UniProt P08253). In words: Stimulation of MMP2 activity in HUVEC assessed as increase in enzyme activity at 10 nM relative to control. It counts as cell-based. The essentials: as §1
For assay [21] the target is unchanged. In words: Stimulation of MMP2 activity in CB1 receptor knockout HUVEC assessed as increase in enzyme activity in presence of 1 uM anandamide receptor antagonist O-1918 relative to control. It counts as functional, cell-based. The essentials: as §1
Assay [22] relates to HUVEC. As to the kind of experiment: Stimulation of angiogenesis of CB1 receptor knockout HUVEC assessed as increase in cord length formation after 36 hrs by Matrigel based tube formation assay. The format is functional, Homo sapiens. The essentials:
as §3

The subject of assay [23] is HUVEC. In words: Stimulation of angiogenesis of irradiated CB1 receptor knockout HUVEC assessed as increase in cord length formation after 36 hrs at 100 nM by Matrigel based tube formation assay. The format is functional, Homo sapiens. The procedure, abridged: as §3
Assay [24] deals with Matrix metalloproteinase-9 (Homo sapiens) (UniProt P14780). As to the kind of experiment: Stimulation of MMP9 activity in HUVEC assessed as increase in enzyme activity at 10 nM relative to control. The format is cell-based. The essentials:
as §1

The target of assay [25] is 72 kDa type IV collagenase (Homo sapiens) (UniProt P08253). In words: Stimulation of MMP2 activity in HUVEC assessed as increase in enzyme activity at 1 uM relative to control. The procedure, abridged: as §1
The target of another assay is Cannabinoid receptor 2 (Homo sapiens, UniProt P34972). In words: Displacement of [3H]CP-55-940 from human recombinant CB2 receptor expressed in COS cells. The format is cell-based.
Sequence of Cannabinoid receptor 2 (P34972 whole entry): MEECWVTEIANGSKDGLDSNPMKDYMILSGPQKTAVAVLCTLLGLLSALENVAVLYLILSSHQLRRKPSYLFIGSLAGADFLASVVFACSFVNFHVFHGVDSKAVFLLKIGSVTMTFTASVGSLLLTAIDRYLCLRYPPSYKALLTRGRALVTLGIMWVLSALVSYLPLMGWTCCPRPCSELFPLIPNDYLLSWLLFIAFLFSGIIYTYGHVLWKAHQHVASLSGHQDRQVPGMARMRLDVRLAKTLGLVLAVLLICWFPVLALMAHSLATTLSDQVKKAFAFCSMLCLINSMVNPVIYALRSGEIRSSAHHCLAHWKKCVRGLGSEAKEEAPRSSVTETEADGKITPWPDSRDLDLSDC
Another assay deals with Cannabinoid receptor 1 (Homo sapiens, UniProt P21554). As to the kind of experiment: Displacement of [3H]CP-55-940 from human recombinant CB1 receptor expressed in COS cells. The format is cell-based. A general note: Displacement assays read how much labelled ligand stays bound in the presence of the test substance.
Sequence of Cannabinoid receptor 1 (P21554 whole entry): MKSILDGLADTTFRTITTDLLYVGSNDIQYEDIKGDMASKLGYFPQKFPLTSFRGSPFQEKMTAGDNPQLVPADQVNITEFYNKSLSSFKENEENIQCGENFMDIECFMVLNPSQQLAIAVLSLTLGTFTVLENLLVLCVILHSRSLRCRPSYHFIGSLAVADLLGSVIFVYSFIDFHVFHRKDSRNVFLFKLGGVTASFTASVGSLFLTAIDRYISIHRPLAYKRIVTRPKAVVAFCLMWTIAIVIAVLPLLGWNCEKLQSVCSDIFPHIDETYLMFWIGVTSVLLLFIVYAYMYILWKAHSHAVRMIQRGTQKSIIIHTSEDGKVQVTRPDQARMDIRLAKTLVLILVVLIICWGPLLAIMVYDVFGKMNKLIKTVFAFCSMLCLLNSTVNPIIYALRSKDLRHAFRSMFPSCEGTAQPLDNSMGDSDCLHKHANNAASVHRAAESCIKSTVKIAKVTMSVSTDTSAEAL

Calls of active or inactive are those of the source. No cut-off for these calls is given here.

Take `C[C@H](CO)NC(=O)CCC/C=C\C/C=C\C/C=C\C/C=C\CCOC(=O)c1cc(I)ccc1N=[N+]=[N-]`: the outcome in [1], in assay [2], in assay [5], in assay [6], in assay [9] and in assay [10] was inactive. Besides, the outcome (in [11]; in assay [12]; in the assay on HUVEC [13]; in assay [15]; in [18]; in assay [20]) was inactive. The outcome in assay [21], in assay [24] and in assay [25] was inactive. Further, the Activity with HUVEC [3] was 35%; with HUVEC [4] it was “Dose-dependent effect”; in the assay on HUVEC [8], 21%; in the assay on HUVEC [14], 54%; with HUVEC [16], “Dose-dependent effect”; with HUVEC [17], 47%. Also, the Activity stood at 18% with HUVEC [19], 8% in the assay on HUVEC [22] and 30% with HUVEC [23]. For the same compound, in the assay with HUVEC [7], the result was Active.

On to `C[C@H](CO)NC(=O)CCC/C=C\C/C=C\C/C=C\C/C=C\CCOC(=O)c1cccc2c1OC(C)(C(C)(C)C)O2` (stereo partly drawn), for which the result in [1], in assay [2], in [5], in [6], in assay [9] and in [10] was inactive. For the same compound, the result in assay [11], in assay [12], in assay [15], in assay [18], in [20] and in [21] was inactive. Besides, the result in assay [24] and in assay [25] was inactive. Also, the Ki – broadly, the dissociation constant of the complex between target and ligand, obtained from inhibition or displacement – was 1020 nM on Cannabinoid receptor 2 and 2800 nM on Cannabinoid receptor 1. Besides, the Activity in the assay with HUVEC [3] is 40%; with HUVEC [14] it was 55%; in the assay with HUVEC [19], 27%. Besides, the outcome with HUVEC [16] and in the assay on HUVEC [22] (Homo sapiens) was Active.

Regarding `CCCCC/C=C\C/C=C\C/C=C\C/C=C\CCCC(=O)N[C@H](C)CO`, the Activity in assay [1] was 5%; in [2], 33%; in assay [5], 10%; in assay [6], 25%; in assay [9], 25%; in assay [10] it was 28%. Moreover, the Activity stood at 33% in [11]; 28% in assay [12]; 10% in assay [15]; 5% in assay [20]; 20% in assay [24]; 20% in [25].

The values above are taken from ChEMBL document CHEMBL1140909 (J Med Chem, 2009).
